Assay outcomes: PubChem, Sanford-Burnham Center for Chemical Genomics
SENP6 inh = blocks the human protease SENP6; Q9GZR1; Recombinant SENP6 catalytic domain, aminoluciferin luminescence; inhibition, % at 10 µM; 330,000 tested, 1.8% active; AID 2599;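 active = inhibition above about 50% at the single tested dose, limit read from the data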;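 also: plate controls were DMSO wells with enzyme for no effect and DMSO wells lacking enzyme for full effect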
Target sequence (Q9GZR1 628-1112 limits assumed): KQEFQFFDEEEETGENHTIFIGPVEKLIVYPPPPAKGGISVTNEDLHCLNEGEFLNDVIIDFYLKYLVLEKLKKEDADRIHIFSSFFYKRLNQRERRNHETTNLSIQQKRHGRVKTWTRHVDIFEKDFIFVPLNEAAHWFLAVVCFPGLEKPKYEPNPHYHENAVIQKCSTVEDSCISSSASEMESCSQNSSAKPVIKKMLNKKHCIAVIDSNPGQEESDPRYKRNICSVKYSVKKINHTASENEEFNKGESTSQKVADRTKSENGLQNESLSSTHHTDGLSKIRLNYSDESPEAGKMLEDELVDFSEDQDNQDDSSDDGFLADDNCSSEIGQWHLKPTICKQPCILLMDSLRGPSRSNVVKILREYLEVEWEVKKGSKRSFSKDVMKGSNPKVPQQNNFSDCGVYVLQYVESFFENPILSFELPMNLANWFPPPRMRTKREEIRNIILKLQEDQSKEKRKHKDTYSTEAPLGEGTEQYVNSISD
Apaf-1 inh = blocks human Apaf-1 apoptosome activity. reconstituted apoptosome caspase-3 activity, DEVD-Rh110 fluorescence. 330,000 tested, 0.71% active. O14727. inhibition, % at 20 µM; active = inhibition of at least 40% at 20 µM;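 also: plate controls were DMSO wells for no effect and DEVD-CHO caspase inhibitor wells for full effect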
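System – cell-free apoptosome with Apaf-1, procaspase-3 and caspase-9 · Buffer or medium – pH 7.5 Hepes buffer with CHAPS, BSA, DTT · Also added – cytochrome c with DEVD-Rh110 · Times – 30 min compound preincubation, 50 min activation, room temperature · Technique – Rh110 fluorescence intensity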
SENP7 block = SENP7 protease inhibition; Q9BQF6; recombinant SENP7, Z-RLRGG-aminoluciferin luminescence, 40 min; inhibition, % at 5 µM; 330,000 tested, 1.5% active;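 active = inhibition above about 50% at the single test dose, limit read from the data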;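 also: plate controls were DMSO with enzyme for no effect and no enzyme buffer wells for full effect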
SENP8 block-1 = SENP8 protease inhibition; 330,000 tested, 1.2% active; inhibition, % at 10 µM; Q96LD8; purified SENP8, Z-RLRGG-aminoluciferin cleavage, luminescence; in the data active = inhibition above about 50%
UBC13 polyUb = inhibitors of human UBC13 polyubiquitin chain formation; 330,000 tested, 0.47% active; inhibition, % at 20 µM; TR-FRET; P61088; in the data active = inhibition above about 45%, passing the limit was not always enough
Target sequence (P61088 whole entry, looked up): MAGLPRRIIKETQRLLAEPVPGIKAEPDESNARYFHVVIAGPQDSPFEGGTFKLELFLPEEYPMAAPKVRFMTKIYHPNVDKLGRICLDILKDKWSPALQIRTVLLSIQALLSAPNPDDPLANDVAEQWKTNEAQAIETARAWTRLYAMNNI
SENP8 block-2 = inhibitors of human SENP8 protease. Q96LD8. 360,000 tested, 0.64% active. recombinant SENP8, Nedd8 substrate fluorescence. AID 602440. inhibition, % at 20 µM; in the data active = inhibition mostly above about 40%, no sharp cut-off; inactive = mostly below about 27%
SENP8 confirm = confirmation of human SENP8 protease inhibitors | inhibition, % at 12.5 µM | shares compounds with SENP7 block | 6,200 tested, 40% active | AID 488912 | Recombinant SENP8, Z-RLRGG-aminoluciferin luminescence, 60 min;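 active = mean inhibition across replicates above about 50%, limit read from the data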
SENP6 conf = confirmation of human SENP6 protease inhibitors. shares compounds with SENP7 block. recombinant SENP6, Z-RLRGG-aminoluciferin luminescence. inhibition, % at 12.5 µM. 6,200 tested, 58% active
SENP7 confirm = confirmation of human SENP7 protease inhibitors. recombinant SENP7, Z-RLRGG-aminoluciferin luminescence, 40 min. 6,200 tested, 69% active. AID 488917. inhibition, % at 12.5 µM. shares compounds with SENP7 block
Casp3 SENP sel = selectivity test for SENP inhibitors: human caspase-3 inhibition. shares compounds with SENP7 block. purified caspase-3, Z-DEVD-aminoluciferin luminescence, 60 min. inhibition, % at 12.5 µM. 6,200 tested, 60% active. AID 488918;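 active = mean inhibition above about 50%, limit read from the data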;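 also: plate controls were enzyme with DMSO for no effect and wells without caspase-3 for full effect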
SENP luc ctr = interferes with luciferase luminescence in SENP counter-screen; shares compounds with SENP7 block; Pre-incubated SENP8/Z-RLRGG-aminoluciferin, luciferase luminescence interference; inhibition, % at 12.5 µM; 6,200 tested, 39% active; AID 488919;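 active = mean inhibition above about 50% when retested at one dose, limit read from the data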;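 also: plate controls were DMSO wells with completed reaction for no effect and substrate without enzyme for full effect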
* hit, by the source's call; i = inactive; / = no result shown. Most compounds without a hit are left out; they make up all but 3.1% or so of the library.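 The calls were made as follows, unless noted: active = mean inhibition above about 50% in the one-dose retest (limit read from the data); inactive = the rest.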

SMILES	SENP6 inh	Apaf-1 inh	SENP7 block	SENP8 block-1	UBC13 polyUb	SENP8 block-2	SENP8 confirm	SENP6 conf	SENP7 confirm	Casp3 SENP sel	SENP luc ctr
COc1ccc(-c2cc(=O)n(-c3nc4ccccc4[nH]3)[nH]2)cc1	91.3*	30.7	34.4	86.6*	-15.1	-63.5	-3.9	92.3*	100.9*	95.7*	54.5*
COc1ccc(NC(=O)C2Cc3c(-c4ccc(Cl)cc4)ccnc3O2)cc1OC (stereo not drawn)	/	/	/	/	/	3.3	/	/	/	/	/
COc1nc(SCC(=O)Nc2ccccc2Cl)nc(N(C)C)n1	85.5*	-17.9	2.5	-3.3	7.5	11.3	12.5	8.3	2.7	6.6	13.0
CC1CCCC(NC(=O)COc2ncnc3ccccc23)C1C (stereo not drawn)	2.2	2.5	10.6	7.1	-3.6	-1.5	/	/	/	/	/
COc1ccc(OC)c2c(C)cc(N3CCN(C(=O)c4ccc(Cl)cc4)CC3)nc12	69.2*	27.0	24.1	42.3	-4.0	-300.0	11.6	5.4	4.7	2.8	-3.2
Nc1ncnc2c1ncn2[C@@H]1O[C@H](CNC(=O)[C@@H](N)Cc2ccc(C(=O)c3ccccc3)cc2)[C@@H](O)[C@H]1O	/	/	/	/	/	17.0	/	/	/	/	/
CCS(=O)(=O)Nc1ccc(-c2nc3cccnc3s2)cc1	72.6*	7.9	52.9*	63.9*	8.1	-401.8	74.8*	72.8*	94.3*	85.9*	77.7*
CN(C)c1cccc(F)c1C(=O)NC(=O)Nc1ccc(Cl)cc1	/	/	/	/	/	-73.1	/	/	/	/	/
O=S(=O)(O)c1cccc(N=Nc2c(O)ccc3ccccc23)c1	98.6*	5.9	92.4*	94.5*	-228.7	23.5	98.0*	98.7*	101.9*	96.8*	96.5*
COc1ccc(C(=O)Nc2ccc(NC(=O)c3ccccn3)cn2)cc1	-12.7	5.1	11.1	-13.4	2.5	-6.9	/	/	/	/	/
CCc1ccc(C(=O)/C=C2\Sc3ccccc3NC2=O)cc1	70.0*	6.7	2.5	32.3	-9.4	15.3	69.0*	68.0*	87.8*	61.1*	14.4
Cc1nc(Cl)cc(N/N=C/c2ccc(O)cc2O)n1	97.1*	-2.7	94.5*	93.1*	-11.0	-8.8	91.9*	92.3*	100.3*	92.2*	91.6*
NC(c1ccc(F)c(F)c1)c1nc(-c2cc(F)cc(F)c2)cs1 (stereo not drawn)	/	/	/	/	/	7.5	/	/	/	/	/
COc1ccc(C(=O)Nc2nc3ccccc3[nH]2)cc1	96.7*	12.9	97.3*	92.6*	7.3	1.9	7.5	95.1*	101.2*	96.1*	59.6*
Cc1ccccc1/C(N)=N/OC(=O)/C=C/c1ccccc1	67.4*	16.6	60.0*	36.7	-10.3	13.6	50.6*	52.5*	82.9*	71.3*	64.2*
O=C(Nc1ccccn1)C(c1ccccc1)c1ccccc1	/	/	/	/	/	16.3	/	/	/	/	/
Cc1cccc(C)c1NC(=O)C1C(c2ccc3c(c2)OCO3)=Nc2ccccc2N1C(=O)c1cccc2ccccc12 (stereo not drawn)	/	/	/	/	/	-72.4	/	/	/	/	/
O=C(CCN1C(=O)/C(=C\c2ccccc2F)SC1=S)Nc1ccc(C(=O)O)c(O)c1	66.0*	5.5	11.6	64.4*	-20.0	9.6	77.6*	73.3*	66.8*	12.1	51.7*
COc1ccc(CNC(=O)c2cccc3c(-c4cnn(C)c4)coc23)cc1OC	/	/	/	/	/	-12.0	/	/	/	/	/
CCCS(=O)(=O)NC(=O)C1(C)CCCN(C(=O)CCc2cccs2)C1 (stereo not drawn)	/	/	/	/	/	19.1	/	/	/	/	/
O=C(Nc1ccc(Cl)cc1)Nc1ccccc1CC[N+](=O)[O-]	-2.0	7.4	-7.1	-8.6	-0.2	9.2	/	/	/	/	/
C#CCNC(=O)c1ccc(OCc2ccccc2)cc1Cl	75.1*	9.4	64.4*	63.4*	-1.1	10.8	69.8*	66.9*	87.0*	80.0*	69.4*
Cn1c(CNc2ccc(Br)cc2)nc2ccccc21	69.6*	4.3	71.6*	59.0*	8.0	9.0	-3.4	63.4*	86.6*	62.7*	70.1*
CN1CCN(c2ccc(NC(=O)c3cccs3)cc2)CC1	54.4*	1.6	38.7	28.2	5.2	0.6	25.2	24.1	71.6*	81.7*	46.9
O=C(O)c1ccc(N/N=C2/CCCc3ccccc32)cc1	71.5*	-17.9	16.7	48.2	-2.6	-19.2	70.7*	67.8*	84.3*	72.7*	58.0*
SMILES	SENP6 inh	Apaf-1 inh	SENP7 block	SENP8 block-1	UBC13 polyUb	SENP8 block-2	SENP8 confirm	SENP6 conf	SENP7 confirm	Casp3 SENP sel	SENP luc ctr
O=C(Nc1nc(=O)c2ccccc2s1)c1ccccc1	59.7*	15.5	41.4	42.9	-2.0	18.7	19.9	52.9*	17.4	26.6	11.2
COC(=O)c1sccc1-n1cc2c(c1-c1ccccc1)c(=O)n(C)c(=O)n2C	/	/	/	/	/	20.2	/	/	/	/	/
C#CCOCCOCCOCCNc1nc(N2CCN(C(=O)[C@H]([C@@H](C)CC)n3cc(CCCN=C(N)N)nn3)CC2)nc(N2CCN(C(=O)[C@H]([C@@H](C)CC)n3cc(CCC(=O)O)nn3)CC2)n1	/	/	/	/	/	13.6	/	/	/	/	/
O=C(O)c1cccnc1Nc1ccc(Cl)cc1	66.1*	12.1	20.5	55.6*	-1.6	18.2	72.5*	70.2*	84.8*	72.5*	73.8*
COc1ccc(CNC(=O)CC[C@H]2O[C@@H](n3cnc4c(NC(=O)c5ccccc5)ncnc43)[C@H](O)[C@@H]2O)cc1	/	/	/	/	/	29.3	/	/	/	/	/
CSc1ccc(Cn2c(C)c(C(=O)NCc3ccc4c(c3)OCO4)sc2=O)cc1	/	/	/	/	/	4.1	/	/	/	/	/
C[C@H]1CN(CCc2ccccc2)C(=O)[C@@H]1CC(=O)Nc1ccc(Br)cc1	/	/	/	/	/	21.7	/	/	/	/	/
CN(C)c1ccc(NC(=O)c2ccc([N+](=O)[O-])cc2Cl)cc1	24.7	-9.4	5.4	-0.5	1.2	10.8	/	/	/	/	/
Cc1cc(N2CCOCC2)nc2ccc(NC(=S)N3CCCCC3C)cc12 (stereo not drawn)	54.7*	31.5	12.8	29.2	6.8	-368.2	4.3	6.1	6.8	1.3	3.0
Cc1ccnc(Nc2nc(-c3ccccc3)cs2)c1	90.4*	8.4	85.4*	80.5*	0.6	14.4	12.7	64.5*	84.6*	44.1	-4.2
c1ccc2c(c1)oc1c(Nc3ccc4c(c3)OCCO4)ncnc12	92.5*	-7.3	91.9*	84.7*	12.5	-96.6	21.6	79.2*	90.0*	59.9*	23.0
COC(=O)[C@@]12C[C@@H](CC(=O)NCC3CCCCC3)C(=O)N(Cc3cccc4ccccc34)C1=CCC(C)(C)C2	/	/	/	/	/	24.5	/	/	/	/	/
COc1ccsc1NC(=O)OCc1ccc(Cl)cc1	50.5*	9.9	37.9	49.4	1.6	1.7	57.9*	56.3*	84.5*	55.2*	62.5*
Cc1nnsc1-c1nc2ccccc2[nH]1	-8.3	0.1	-9.2	-13.0	17.0	i	/	/	/	/	/
CCCCOc1ccc(C)cc1CN(CCO)CCO	-12.2	-8.9	-1.5	-3.3	0.3	-0.5	/	/	/	/	/
